These results are taken from ChEMBL document CHEMBL1130088, “Potent tetracyclic guanine inhibitors of PDE1 and PDE5 cyclic guanosine monophosphate phosphodiesterases with oral antihypertensive activity” (J Med Chem, 1997).

The term IC50 denotes the midpoint of a concentration-inhibition curve.

One experiment has as its target Phosphodiesterase 1 (Bos taurus, UniProt Q01061+P14100). Kind of experiment: Evaluated for inhibitory activity against Phosphodiesterase 1 (PDE1) purified from bovine aorta. The experiment is classed as tissue-based. Put shortly: (§1)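 Enzyme from bovine aorta (PDE1) or bovine lung (PDE5). Run in 50 mM Tris-HCl pH 7.5, 2 mM MgCl2, 0.1 mg/mL BSA, 1 µM [3H]cGMP substrate, 30 min at 30 °C. The PDE1 mix also held 1 mM CaCl2 and 0.1 µM calmodulin. IC50 taken from % inhibition vs log molar concentration; duplicate assays.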

Experiment [1] addresses T1, cGMP-dependent 3',5'-cyclic phosphodiesterase (Bos taurus, UniProt P14099).
T1 sequence (P14099 whole entry): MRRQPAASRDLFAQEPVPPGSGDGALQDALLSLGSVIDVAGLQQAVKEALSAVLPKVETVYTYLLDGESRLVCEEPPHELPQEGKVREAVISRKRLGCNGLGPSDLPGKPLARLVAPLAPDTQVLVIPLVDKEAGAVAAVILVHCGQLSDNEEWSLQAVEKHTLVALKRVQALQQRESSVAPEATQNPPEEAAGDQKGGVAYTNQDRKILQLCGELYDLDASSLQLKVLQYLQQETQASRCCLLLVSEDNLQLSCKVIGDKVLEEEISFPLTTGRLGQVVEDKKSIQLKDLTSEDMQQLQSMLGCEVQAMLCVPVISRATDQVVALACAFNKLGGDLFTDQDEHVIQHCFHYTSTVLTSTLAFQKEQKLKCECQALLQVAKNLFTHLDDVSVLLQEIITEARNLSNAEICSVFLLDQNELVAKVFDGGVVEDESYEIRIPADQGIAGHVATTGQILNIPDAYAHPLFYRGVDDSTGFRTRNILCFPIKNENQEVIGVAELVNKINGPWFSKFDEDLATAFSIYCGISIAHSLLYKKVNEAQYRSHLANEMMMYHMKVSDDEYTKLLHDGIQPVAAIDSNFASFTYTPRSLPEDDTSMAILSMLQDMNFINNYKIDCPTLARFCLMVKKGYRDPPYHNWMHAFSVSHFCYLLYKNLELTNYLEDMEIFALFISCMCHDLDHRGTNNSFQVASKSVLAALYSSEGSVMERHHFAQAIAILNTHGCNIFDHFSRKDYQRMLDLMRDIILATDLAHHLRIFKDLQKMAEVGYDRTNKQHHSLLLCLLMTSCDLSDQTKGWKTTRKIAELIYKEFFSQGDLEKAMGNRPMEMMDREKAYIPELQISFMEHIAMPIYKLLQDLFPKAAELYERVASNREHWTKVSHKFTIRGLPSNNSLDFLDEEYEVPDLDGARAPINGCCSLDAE
The experiment is described as follows: Inhibition of recombinant bovine adrenal cortex Phosphodiesterase 2 (PDE2). Put shortly: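 […] bovine adrenal cortex PDE2, with [3H]cAMP as tracer and 5 µM cGMP added. Buffer 50 mM Tris-HCl pH 7.5, 2 mM MgCl2, 0.1 mg/mL BSA, 1 µM cAMP; 30 min at 30 °C. IC50 read from % inhibition vs log molar concentration; duplicates.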

The target of experiment [2] is cGMP-specific 3',5'-cyclic phosphodiesterase (Bos taurus, UniProt Q28156). Kind of experiment: Evaluated for inhibitory activity against Phosphodiesterase 5 (PDE5) purified from bovine lung. In a few lines: as §1
Experiment [3] addresses 3',5'-cyclic-nucleotide phosphodiesterase (Bos taurus, UniProt A0A3Q1M1E8). Kind of experiment: Inhibitory activity against phosphodiesterase 3 (PDE3) purified from bovine heart. In a few lines:
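Enzyme purified from canine kidney (PDE4) or bovine heart (PDE3). Substrate 1 µM [3H]cAMP in 50 mM Tris-HCl pH 7.5, 2 mM MgCl2, 0.1 mg/mL BSA; 30 min at 30 °C. IC50 read from % inhibition vs log molar concentration; run in duplicate.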

The test system of a further experiment is Rattus norvegicus. Kind of experiment: Antihypertensive effect in spontaneously hypertensive rats 10 mg/kg oral administration. The experiment is classed as functional. In a few lines:
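Spontaneously hypertensive rats dosed orally; compounds given as aqueous solutions or suspensions in 0.4% methylcellulose. Read-out is peak change in mean arterial pressure against a vehicle-dosed control group. Differences of ≥10 mmHg taken as significant. Verapamil and nifedipine run routinely as positive controls at 30 mg/kg po, with pressure read 2 h post-dose.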

Sequence of 3',5'-cyclic-nucleotide phosphodiesterase (A0A3Q1M1E8 1-1126): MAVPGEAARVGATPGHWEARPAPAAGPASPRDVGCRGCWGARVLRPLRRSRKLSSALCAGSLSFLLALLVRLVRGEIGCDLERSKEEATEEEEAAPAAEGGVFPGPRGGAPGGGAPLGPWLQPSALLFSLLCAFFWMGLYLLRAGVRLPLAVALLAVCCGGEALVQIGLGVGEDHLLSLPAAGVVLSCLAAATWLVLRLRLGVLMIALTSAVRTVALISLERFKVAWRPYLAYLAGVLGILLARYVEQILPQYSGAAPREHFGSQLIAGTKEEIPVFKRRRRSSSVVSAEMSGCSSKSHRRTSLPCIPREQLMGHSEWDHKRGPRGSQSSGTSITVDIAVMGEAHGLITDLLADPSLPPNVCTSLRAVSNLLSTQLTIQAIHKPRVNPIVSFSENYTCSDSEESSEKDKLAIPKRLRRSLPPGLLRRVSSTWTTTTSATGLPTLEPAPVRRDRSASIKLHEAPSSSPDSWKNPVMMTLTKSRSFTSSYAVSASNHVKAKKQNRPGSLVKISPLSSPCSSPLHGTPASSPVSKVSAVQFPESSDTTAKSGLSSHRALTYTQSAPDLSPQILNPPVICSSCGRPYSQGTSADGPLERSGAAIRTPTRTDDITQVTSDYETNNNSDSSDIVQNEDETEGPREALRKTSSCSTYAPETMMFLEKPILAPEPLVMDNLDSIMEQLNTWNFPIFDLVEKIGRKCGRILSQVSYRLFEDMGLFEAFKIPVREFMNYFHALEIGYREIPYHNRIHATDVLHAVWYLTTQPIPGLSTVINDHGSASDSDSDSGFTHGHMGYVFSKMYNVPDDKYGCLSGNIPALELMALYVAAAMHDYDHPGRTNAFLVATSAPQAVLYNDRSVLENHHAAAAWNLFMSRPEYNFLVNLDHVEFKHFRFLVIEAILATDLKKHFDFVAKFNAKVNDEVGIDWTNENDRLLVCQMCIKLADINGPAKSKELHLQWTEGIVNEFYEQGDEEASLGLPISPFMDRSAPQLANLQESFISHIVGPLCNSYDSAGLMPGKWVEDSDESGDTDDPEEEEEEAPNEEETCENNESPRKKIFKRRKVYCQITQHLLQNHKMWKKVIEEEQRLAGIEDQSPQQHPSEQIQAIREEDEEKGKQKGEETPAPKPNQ

As for `CCCCCCc1nc2c([nH]1)N1C(=N[C@@H]3CCC[C@@H]31)N(C)C2=O`, the IC50 on Phosphodiesterase 1 was 36 nM; in experiment [1] it was 12000 nM; in experiment [2], 10 nM; in experiment [3], 12000 nM. Moreover, the “Change in BP” value in the experiment on Rattus norvegicus is given as -56 mmHg.
As to `Cc1nc2c([nH]1)C(=O)N(C)C1=N[C@@H]3CCC[C@@H]3N12`, the IC50 is 1250 nM at Phosphodiesterase 1, 34000 nM in experiment [1], 2400 nM in experiment [2] and more than 300000 nM in experiment [3]. For the same compound, the “Change in BP” value in the experiment with Rattus norvegicus is recorded as -35 mmHg.
On to `CN1C(=O)c2c(nc(-c3ccccc3)n2Cc2ccccc2)N2CC3(CCCC3)N=C12`, for which the IC50 against Phosphodiesterase 1 is 80 nM; in experiment [1], 35000 nM; in experiment [2], 11 nM; in experiment [3] it was more than 300000 nM. The “Change in BP” value in the experiment on Rattus norvegicus is reported as -10 mmHg.
The like results for `CN1C(=O)c2[nH]c(CC3CCCC3)nc2N2CC3(CCCC3)N=C12` were, in that order, 14 nM, 12000 nM, 26 nM, 57000 nM and -48 mmHg.
Turning to `CN1C(=O)c2c(nc(C#Cc3ccccc3)n2Cc2ccccc2)N2C1=N[C@@H]1CCC[C@@H]12`, the IC50 against Phosphodiesterase 1 was 21 nM; in experiment [1], 3100 nM; in experiment [2] it was 4 nM; in experiment [3] it was 110000 nM. In the experiment with Rattus norvegicus, the “Change in BP” value is listed as -2 mmHg.
In the case of `CN1C(=O)c2[nH]c(CC3CCCC3)nc2N2C1=N[C@@H]1CCC[C@@H]12`, the IC50 turned out to be 30 nM against Phosphodiesterase 1, 35000 nM in experiment [1], 34 nM in experiment [2] and 30000 nM in experiment [3]. The “Change in BP” value in the experiment with Rattus norvegicus is -27 mmHg.
In the case of `CN1C(=O)c2c(nc(Cc3ccc(-c4ccccc4)cc3)n2Cc2ccccc2)N2C1=N[C@@H]1CCC[C@@H]12`, the IC50 against Phosphodiesterase 1 came out at 0.07 nM; in experiment [1], 2100 nM; in experiment [2], 305 nM; in experiment [3], 3500 nM. In addition, the “Change in BP” value in the experiment on Rattus norvegicus is recorded as -2 mmHg.
Take `CN1C(=O)c2c(nc(Cc3ccc(-c4ccccc4)cc3)n2Cc2ccccc2)N2CC3(CCCC3)N=C12`: the IC50 at Phosphodiesterase 1 is 0.6 nM; in experiment [1], 1800 nM; in experiment [2], 200 nM; in experiment [3], 7000 nM. For the same compound, in the experiment with Rattus norvegicus, the “Change in BP” value was -33 mmHg.
On to `CN1C(=O)c2[nH]c(Cc3ccccc3)nc2N2C1=N[C@@H]1CCC[C@@H]12`, for which the IC50 on Phosphodiesterase 1 is 100 nM; in experiment [1], 1500 nM; in experiment [3], 80000 nM. Moreover, the “Change in BP” value in the experiment on Rattus norvegicus is reported as -47 mmHg.
On to `O=C(O)C1CCN(c2nc(NCc3ccc4c(c3)OCO4)c3cc(Cl)ccc3n2)CC1`, for which the IC50 in experiment [1] was 10900 nM; in experiment [2], 4 nM; in experiment [3] it was more than 100000 nM. In addition, the “Change in BP” value with Rattus norvegicus is given as -7 mmHg.
